From ChEMBL document CHEMBL1148634 (J Med Chem, 2006)
Calls of active or inactive are those of the source. The rule behind the calls is not given here.

How the values were obtained:
[1] = test system: Melanophore; experiment: Antagonist activity in Xenopus laevis melanophore assessed as potency for pigment aggregation; format: functional, cell-based
Outline: (§1)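 Antagonism of the pigment aggregation response was tested on a clonal Xenopus laevis melanophore line.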

[2] = test system: Melanophore; experiment: Potency for pigment aggregation in Xenopus laevis melanophore at 10 uM relative to melatonin; format: functional
[3] = molecular target: T1, Melatonin receptor type 1A (Homo sapiens, UniProt P48039); experiment: Displacement of 2-[125I]iodomelatonin from human recombinant MT1 receptor expressed in NIH3T3 cells; format: cell-based
T1 sequence (P48039 whole entry): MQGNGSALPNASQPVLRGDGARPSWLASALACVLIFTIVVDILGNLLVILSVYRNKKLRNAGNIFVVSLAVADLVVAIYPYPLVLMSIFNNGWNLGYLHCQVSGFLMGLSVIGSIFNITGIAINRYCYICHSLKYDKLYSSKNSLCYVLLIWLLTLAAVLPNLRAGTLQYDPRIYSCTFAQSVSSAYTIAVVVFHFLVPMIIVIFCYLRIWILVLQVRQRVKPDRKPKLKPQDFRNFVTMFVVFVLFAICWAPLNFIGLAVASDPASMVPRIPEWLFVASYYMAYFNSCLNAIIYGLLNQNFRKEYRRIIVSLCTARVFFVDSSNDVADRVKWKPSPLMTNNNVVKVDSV

[4] = molecular target: T2, Melatonin receptor type 1B (Homo sapiens, UniProt P49286); experiment: Displacement of 2-[125I]iodomelatonin from human recombinant MT2 receptor expressed in NIH3T3 cells; format: cell-based
T2 sequence (P49286 whole entry): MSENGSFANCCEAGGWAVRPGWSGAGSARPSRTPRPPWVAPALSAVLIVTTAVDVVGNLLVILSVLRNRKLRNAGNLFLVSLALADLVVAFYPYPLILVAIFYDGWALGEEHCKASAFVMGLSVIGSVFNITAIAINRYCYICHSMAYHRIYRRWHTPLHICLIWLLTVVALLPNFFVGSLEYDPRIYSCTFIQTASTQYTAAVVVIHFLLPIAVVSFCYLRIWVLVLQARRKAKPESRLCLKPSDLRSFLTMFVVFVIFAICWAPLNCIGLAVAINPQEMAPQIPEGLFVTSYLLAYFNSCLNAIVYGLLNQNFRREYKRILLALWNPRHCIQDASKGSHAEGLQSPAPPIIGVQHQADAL

[5] = test system: Melanophore; experiment: Agonist activity in Xenopus laevis melanophore assessed as potency for pigment aggregation; format: functional, cell-based
Outline: (§2)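 A clonal Xenopus laevis melanophore line was grown in 96-well plates, and medium was switched to 0.7 × L-15 18 h before testing. Initial absorbance at 630 nm was read, analogue was added, and final absorbance was read after 60 min. Response was the fractional change 1 − (Af/Ai).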

[6] = molecular target: T3, Melatonin receptor type 1B (Homo sapiens) (UniProt P49286); experiment: Activity at MT2 receptor expressed in NIH3T3 cells assessed as inhibition of forskolin-stimulated cAMP synthesis; format: functional, cell-based; conditions: filed as agonist
T3 sequence (whole entry): T2 sequence (P49286 whole entry)
Outline: (§3)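 NIH 3T3 cells stably expressing cloned human MT1 or MT2 receptors were pretreated with IBMX (25 µM, 10 min), then given forskolin (1 µM, 10 min) with or without test agent. Cyclic AMP was measured in duplicate by radioimmunoassay for each cell sample. Data are mean ± SEM of quadruplicate cell samples.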

[7] = test system: Melanophore; experiment: Antagonist activity in Xenopus laevis melanophore assessed as potency for pigment aggregation at 10 uM; format: functional, cell-based; outline: as §1
[8] = molecular target: T1, Melatonin receptor type 1A; experiment: Activity at MT1 receptor expressed in NIH3T3 cells assessed as inhibition of forskolin-stimulated cAMP synthesis; format: functional, cell-based; conditions: filed as agonist; outline: as §3
[9] = test system: Melanophore; experiment: Agonist activity in Xenopus laevis melanophore assessed as potency for pigment aggregation at 10 uM; format: functional, cell-based; outline: as §2
[10] = molecular target: T1, Melatonin receptor type 1A; experiment: Activity at MT1 receptor expressed in NIH3T3 cells assessed as inhibition of […] cAMP synthesis; format: functional, cell-based; conditions: filed as antagonist
Outline: (§4)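 Antagonism was tested in NIH 3T3 cells expressing human MT1. […] Cyclic AMP was measured in duplicate by radioimmunoassay. Data are mean ± SEM of quadruplicate cell samples.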

[11] = molecular target: T1, Melatonin receptor type 1A; experiment: Activity at MT1 receptor expressed in NIH3T3 cells assessed as inhibition of forskolin-stimulated cAMP synthesis at 1 uM; format: functional, cell-based; outline: as §3
[12] = molecular target: T1, Melatonin receptor type 1A; experiment: Activity at MT1 receptor expressed in NIH3T3 cells assessed as inhibition of […] cAMP synthesis at 10 uM; format: functional, cell-based; conditions: filed as antagonist; outline: as §4
[13] = molecular target: T1, Melatonin receptor type 1A; experiment: Activity at MT1 receptor expressed in NIH3T3 cells assessed as inhibition of forskolin-stimulated cAMP synthesis at 10 uM; format: functional, cell-based; outline: as §3
[14] = Xenopus laevis, Melanophore, read-out: EC50

Row | SMILES | IC50 [1] [nM] | Ki [3] [nM] | Ki [4] [nM] | EC50 [5, 14] [nM] | Activity [7] | other results
1 | CCC(=O)NCC1(c2cn(C)c3ccc(OC)cc23)CCC1 | 826 | 34 | 4.4 | 980 |  | Activity [2]: 20%
2 | CCCC(=O)NCC1(c2c[nH]c3ccc(OC)cc23)CCC1 |  | 116 | 57.4 | 2.56 | inactive | Activity [6]: Agonist; Activity [8]: Agonist
3 | COc1ccc2c(c1)c(C(C)CNC(C)=O)cn2C (stereo in doubt; (-)6a) [listing 1 of 2 here] |  |  | 0.27 |  |  | EC50 ([5]; melanophore, read-out: EC50): 10.8 nM
4 | COc1ccc2[nH]cc(C3(CNC(=O)C4CCC4)CCC3)c2c1 | > 10000 | 493 | 62.2 |  |  | Activity [9]: inactive
5 | CCCC(=O)NCC1(c2cn(C)c3ccccc23)CCC1 | 3030 | 724 | 1740 |  |  | EC50 ([5]; melanophore): Not Active
6 | CCCC(=O)NCC1(c2cn(C)c3ccc(OC)cc23)CCC1 |  | 10.6 | 0.86 | 2 | inactive | Activity [10]: Antagonist; Activity [2]: 92%; Activity [11]: inactive
7 | COc1ccc2c(c1)c(C(C)CNC(C)=O)cn2C (stereo in doubt; 6a) [listing 1 of 2 here] |  |  | 0.41 |  |  | EC50 ([5]; melanophore, read-out: EC50): 1.72 nM
8 | COc1ccc2c(c1)c(C1(CNC(C)=O)CC1)cn2C |  | 176 | 90 | 10.5 | inactive | 
9 | COc1ccc2c(c1)c(C(C)(C)CNC(C)=O)cn2C |  | 11.5 | 1.29 | 6.31 | inactive | 
10 | CC(=O)NCC1(c2cn(C)c3ccccc23)CCC1 | 1250 | 2190 | 1260 |  |  | EC50 ([5]; melanophore): Not Active
11 | COc1ccc2c(c1)c(C(C)CNC(C)=O)cn2C (stereo in doubt; (-)6a) [listing 2 of 2 here] |  |  |  |  | inactive | 
12 | COc1ccc2c(c1)c(C1(CNC(C)=O)CCCC1)cn2C | 628 | 148 | 66.1 |  |  | Activity [9]: inactive
13 | COc1ccc2[nH]cc(C(C)(C)CNC(C)=O)c2c1 |  | 1.12 | 2.75 | 0.0072 | inactive | Activity [6]: Agonist; Activity [8]: Agonist
14 | COc1ccc2[nH]cc(CCNC(C)=O)c2c1 [MELATONIN] |  |  |  | 0.063 | inactive | 
15 | COc1ccc2[nH]cc(C3(CNC(=O)C4CC4)CCC3)c2c1 | 2500 | 57.8 | 28.9 |  |  | Activity [9]: inactive
16 | CCCC(=O)NCC1(c2cn(C)c3ccc(OC)cc23)CCCC1 | 1640 | 589 | 85.1 |  |  | Activity [12]: Antagonist; Activity [13]: inactive; Activity [9]: inactive
17 | CCCC(=O)NCC(C)(C)c1cn(C)c2ccc(OC)cc12 |  | 8.51 | 0.74 | 1 | inactive | Activity [6]: Agonist; Activity [8]: Agonist
18 | COc1ccc2c(c1)c(C(C)CNC(C)=O)cn2C (single isomer, unassigned; (+)) [listing 1 of 2 here] |  |  | 0.5 |  |  | EC50 ([5]; melanophore, read-out: EC50): 0.98 nM
19 | COc1ccc2[nH]cc(C(C)CNC(C)=O)c2c1 (configuration not stated) |  | 1.67 | 2.94 | 0.049 | inactive | 

Row | SMILES | IC50 [1] [nM] | Ki [3] [nM] | Ki [4] [nM] | EC50 [5, 14] [nM] | Activity [7] | other results
20 | CCC(=O)NCC1(c2c[nH]c3ccc(OC)cc23)CCC1 |  | 65.7 | 32 | 0.99 | inactive | 
21 | COc1ccc2c(c1)c(C1(CNC(C)=O)CCC1)cn2C | 637 | 483 | 72 | 1010 |  | Activity [2]: 8%
22 | CCCC(=O)NCC(C)c1cn(C)c2ccc(OC)cc12 (configuration not stated) |  | 4.27 | 0.47 | 1 | inactive | 
23 | CCC(=O)NCC1(c2cn(C)c3ccc(OC)cc23)CC1 |  | 86 | 39 | 6.8 | inactive | 
24 | COc1ccc2c(c1)c(C1(CNC(=O)C3CC3)CCCC1)cn2C | 1180 | 468 | 257 |  |  | Activity [9]: inactive
25 | COc1ccc2c(c1)c(C(C)CNC(C)=O)cn2C (single isomer, unassigned; (+)) [listing 2 of 2 here] |  |  |  |  | inactive | 
26 | COc1ccc2c(c1)c(C(C)(C)CNC(=O)C1CCC1)cn2C |  | 170 | 33.1 | 57.5 | inactive | 
27 | CCC(=O)NCC(C)c1cn(C)c2ccc(OC)cc12 (configuration not stated) |  | 4.9 | 1.02 | 3.72 | inactive | 
28 | COc1ccc2[nH]cc(C3(CNC(C)=O)CCC3)c2c1 |  | 8.2 | 3.3 | 1.67 | inactive | 
29 | CCC(=O)NCC(C)(C)c1cn(C)c2ccc(OC)cc12 |  | 6.03 | 1.15 | 1.26 | inactive | 
30 | COc1ccc2c(c1)c(C(C)CNC(C)=O)cn2C (stereo in doubt; 6a) [listing 2 of 2 here] |  |  |  |  | inactive | 
31 | CCC(=O)NCC1(c2cn(C)c3ccc(OC)cc23)CCCC1 | 811 | 302 | 102 |  |  | Activity [9]: inactive
32 | COc1ccc2c(c1)c(C1(CNC(=O)C3CCC3)CCCC1)cn2C | 1770 | 479 | 407 |  |  | Activity [9]: inactive
33 | COc1ccc2c(c1)c(C1(CNC(=O)C3CC3)CCC1)cn2C | 2070 | 307 | 138 |  |  | Activity [9]: inactive
34 | CCCC(=O)NCC1(c2cn(C)c3ccc(OC)cc23)CC1 |  | 212 | 7.5 | 1.7 | inactive | Activity [6]: Agonist; Activity [8]: Agonist
35 | CCC(=O)NCC1(c2cn(C)c3ccccc23)CCC1 | 1150 | 1510 | 1050 |  |  | EC50 ([5]; melanophore): Not Active
36 | COc1ccc2c(c1)c(C1(CNC(=O)C3CCC3)CCC1)cn2C | > 10000 | 714 | 3770 |  |  | EC50 ([5]; melanophore): Not Active; Activity [9]: inactive
37 | Cn1cc(C2(CNC(=O)C3CC3)CCC2)c2ccccc21 | 3440 | 617 | 1440 |  |  | EC50 ([5]; melanophore): Not Active
